# Assay results gathered from unrelated publications.
# Compare with care: the assays were run in different laboratories.
# ABL1: Tyrosine-protein kinase ABL1 (ABL1, Homo sapiens, UniProt P00519)
# ABL1 E255K phosphorylated: Tyrosine-protein kinase ABL1, phosphorylated (ABL1, Homo sapiens, UniProt P00519, E255K)
# ABL1 F317L phosphorylated: Tyrosine-protein kinase ABL1, phosphorylated (ABL1, Homo sapiens, UniProt P00519, F317L)
# ABL1 Q252H phosphorylated: Tyrosine-protein kinase ABL1, phosphorylated (ABL1, Homo sapiens, UniProt P00519, Q252H)
# ABL1 H396P non-phosphorylated: Tyrosine-protein kinase ABL1, non-phosphorylated (ABL1, Homo sapiens, UniProt P00519, H396P)
# ABL1 H396P phosphorylated: Tyrosine-protein kinase ABL1, phosphorylated (ABL1, Homo sapiens, UniProt P00519, H396P)
# ABL1 T315I: Tyrosine-protein kinase ABL1 (ABL1, Homo sapiens, UniProt P00519, T315I)
Compound,target,test,conditions,endpoint,result
O=C1NC(=O)c2cc(Nc3ccc(F)cc3)c(Nc3ccc(F)cc3)cc21,ABL1,cell-free assay,0.5 µM,remaining signal,95.7%
O=C(O)[C@@H]1[C@@H](Cn2nnc3ccccc3c2=O)CC[C@H]1C(=O)c1ccc(OCCC2CCOCC2)cc1,ABL1 E255K phosphorylated,"binding, competition with immobilised ligand",1 µM,remaining binding,84%
Nc1ncnc2occ(-c3ccc(NC(=O)Nc4cc(C(F)(F)F)ccc4F)cc3)c12,"Tyrosine-protein kinase ABL1, non-phosphorylated (ABL1, Homo sapiens, UniProt P00519, T315I)","cell-free assay, inhibitor",20 µM,remaining signal,0%
COc1cc2nccc(Oc3ccc(NC(=O)Nc4ccc(F)cc4F)c(F)c3)c2cc1OC,ABL1,"thermal stability, DSF",10 µM,ΔTm,> 10 °C
c1cncc(-c2cccc(Nc3nccc(NC4CCCCC4)n3)c2)c1,ABL1 E255K phosphorylated,"binding, competition with immobilised ligand",10 µM,remaining binding,14%
C=CC(=O)N1CCC(C(=O)NCC(=O)N2CCN(c3nc(-c4cnc(N)nc4C(F)F)nc(N4CCOCC4)n3)CC2)CC1,ABL1 F317L phosphorylated,"binding, competition with immobilised ligand",1 µM,remaining binding,100%
Cc1nccc(COC(=O)N2C[C@@H]3[C@@H](CNC(=O)c4ccc5[nH]nnc5c4)[C@@H]3C2)n1,ABL1 Q252H phosphorylated,"cell-free assay, competition with immobilised ligand",1 µM,remaining binding,93%
C[C@@H](c1ccc(-n2cnc3c(N)ncnc32)cc1)N1CCc2nn(C)c(Cc3ccccc3)c2C1=O,ABL1 H396P non-phosphorylated,"binding, competition with immobilised ligand",0.1 µM,remaining binding,13%
CN([C@@H]1CCc2c(CC(=O)O)c3cc(S(C)(=O)=O)ccc3n2C1)S(=O)(=O)c1ccc(F)cc1,ABL1 H396P phosphorylated,"cell-free assay, competition with immobilised ligand",1 µM,remaining binding,78%
CNC(=O)[C@@H]1CC[C@@H](n2c(-c3ccc4cnccc4c3)nc3ccc(C(=O)NCc4cccc(C(N)=O)c4)cc32)C1,ABL1 E255K phosphorylated,"binding, competition with immobilised ligand",1 µM,remaining binding,100%
Cc1cc(NC(=O)c2cccc3cc(-c4cccc5[nH]nc(N)c45)ccc23)ccc1F,"Tyrosine-protein kinase ABL1 (ABL1, Homo sapiens, UniProt P00519, Q252H)","enzyme activity, inhibitor",0.1 µM,activity vs control,88%
O=C(Nc1c[nH]nc1C(=O)NC1CCNCC1)c1cc(F)cc(F)c1,ABL1 F317L phosphorylated,"binding, competition with immobilised ligand",1 µM,remaining binding,100%
COc1cc(-c2cc(-c3ccc(N4CCNCC4)cc3)cnc2N)cc(OC)c1OC,ABL1 T315I,"enzyme activity, inhibitor",0.1 µM,inhibition,13%
COc1ncc2cc3ccccc3nc2c1C#N,ABL1 H396P phosphorylated,"cell-free assay, competition with immobilised ligand",5 µM,remaining binding,97%
CCCOc1ccc(OC)c(F)c1C(=O)c1ccc(C(=O)N[C@@H]2CNC[C@H]2NC(=O)c2ccc3[nH]ncc3c2)cc1,"Tyrosine-protein kinase ABL1 (ABL1, Homo sapiens, UniProt P00519, H396P)","enzyme activity, inhibitor",10 µM,remaining activity,107%
O=C(NCCCN1CCOCC1)c1ccc(Nc2ncc(Cl)c(-c3ccc(Cl)s3)n2)cc1,ABL1 Q252H phosphorylated,"binding, competition with immobilised ligand",1 µM,remaining binding,29%
Cc1ccc(C(=O)NCc2ccsc2)cc1C#Cc1cn(C(C)C)c2ncnc(N)c12,ABL1,"enzyme activity, inhibitor",1 µM,activity vs control,1%
CNc1cccc2cc(C(=O)Nc3ccc(C(=O)O)cc3)c(=O)[nH]c12,ABL1 T315I,"enzyme activity, inhibitor",10 µM,inhibition,1.3%
C[S+]([O-])c1ccc(-c2nc(-c3ccncc3)c(-c3ccc(F)cc3)[nH]2)cc1 (centres unmarked),ABL1,cell-free assay,0.5 µM,remaining signal,97%
O=C(c1ccc(Nc2ncc(Cl)c(-c3cc4ccccc4s3)n2)cc1)N1CCC(N2CCCC2)CC1,"Tyrosine-protein kinase ABL1, phosphorylated (ABL1, Homo sapiens, UniProt P00519, M351T)","binding, competition with immobilised ligand",1 µM,remaining binding,12%
COc1cc2ncnc(Nc3ccc(Oc4ccccc4)c(C)c3C)c2cc1OC,ABL1 T315I,"enzyme activity, inhibitor",1 µM,inhibition,8%
COc1ccc(COc2ccc(Cc3cnc(N)nc3N)cc2OC)cc1,ABL1,cell-free assay,0.5 µM,remaining signal,102%
O=C(Nc1cccnn1)N1CC(C/C=C/c2cncc(Oc3ccc(C(F)(F)F)cn3)n2)C1,"Tyrosine-protein kinase ABL1, phosphorylated (ABL1, Homo sapiens, UniProt P00519)","cell-free assay, competition with immobilised ligand",1 µM,remaining binding,82%
Cc1ccc(NC(=O)c2ccc(C)c(C(F)(F)F)c2)cc1C#Cc1nn(C2CCC(O)CC2)c2ncnc(N)c12 (centres unmarked),ABL1,cell-free assay,10 µM,remaining signal,-3%
Cc1cnc(NC2CCOCC2)nc1-n1cnc(C(=O)NC(CN)c2cc(F)cc(Cl)c2)c1 (centres unmarked),"Tyrosine-protein kinase ABL1 (ABL1, Homo sapiens, UniProt P00519, Y253F)","enzyme activity, inhibitor, radiometric",1 µM,remaining activity,102%
CC1=C(C#N)[C@@H](c2ccc3[nH]nc(C)c3c2)C(C#N)=C(c2ccc(Cl)cc2)N1,ABL1 Q252H phosphorylated,"cell-free assay, competition with immobilised ligand",1 µM,remaining binding,100%
CN(CCCC(F)(F)F)c1nccc(-c2cnn3ncccc23)n1,"Tyrosine-protein kinase ABL1 (ABL1, Homo sapiens, UniProt P00519, F317I)",binding,1 µM,remaining binding,100%
COc1cnc(Nc2cccc(S(N)(=O)=O)c2)nc1N1CCN(c2ccccc2)C(=O)C1,"Tyrosine-protein kinase ABL1, non-phosphorylated (ABL1, Homo sapiens, UniProt P00519, F317L)","binding, competition with immobilised ligand",1 µM,remaining binding,90%
O=C(c1ccc(Nc2nccc(-c3cc4ccccc4s3)n2)cc1)N1CCC(N2CCCC2)CC1,"Tyrosine-protein kinase ABL1, phosphorylated (ABL1, Homo sapiens, UniProt P00519, T315I)","binding, competition with immobilised ligand",1 µM,remaining binding,14%
CN([C@@H]1CCc2c(CC(=O)O)c3ccccc3n2C1)S(=O)(=O)c1ccc(F)cc1,ABL1 H396P non-phosphorylated,"cell-free assay, competition with immobilised ligand",1 µM,remaining binding,100%
Cc1cnc(Nc2ccc(C(=O)N3CCC(N4CCCC4)CC3)cc2)nc1-c1cc2ccccc2s1,ABL1 H396P non-phosphorylated,"binding, competition with immobilised ligand",1 µM,remaining binding,0.1%
Nc1cnc(N2CCc3cc(S(=O)(=O)Nc4c(F)cc(Cl)cc4F)cc(N4CCCC4=O)c32)nc1,ABL1 F317L phosphorylated,"cell-free assay, competition with immobilised ligand",1 µM,remaining binding,78%
N[C@H]1CCN(c2nccc(-c3cnn4ncccc34)n2)C1,"Tyrosine-protein kinase ABL1 (ABL1, Homo sapiens, UniProt P00519, F317L)",binding,1 µM,remaining binding,100%
Nc1ncc2c(n1)-c1c([nH]c3ccc(C#CC4CC4)cc13)CCCC2,ABL1 E255K phosphorylated,"binding, competition with immobilised ligand",1 µM,remaining binding,100%
O=C(NCc1ncc(C(F)(F)F)cc1Cl)c1ccc2c(c1)C1(CCS(=O)(=O)CC1)[C@@H](C1CC1)N2S(=O)(=O)c1ccc(F)cc1,"Tyrosine-protein kinase ABL1, non-phosphorylated (ABL1, Homo sapiens, UniProt P00519, Q252H)","cell-free assay, competition with immobilised ligand",1 µM,remaining binding,100%
